Source: PubChem BioAssay
Values without a mark were called inactive. Inconclusive results are not listed. Active and inactive are the calls of the source.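 How the source made its calls, unless noted: active means inhibition over a set limit, the all-compound mean plus 3 SD, in both replicate runs; inconclusive means over that limit in just one replicate run; inactive means at or under that limit in both runs.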

Tests used:
[1] = OD615 S. cerevisiae growth inhibition, permissive medium, pilot counter-assay, permissive growth control for S. cerevisiae lifespan shortening project (AID 705;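 active means growth inhibition above 25% in both replicates, a cutoff set 3 SD above the mean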); conditions: OD615, 24 h, at 10 µM, active compounds read high
Outline: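 assay system = Saccharomyces cerevisiae strain carrying genetically modified DeaD replicative-lifespan system | technique = absorbance (optical density) at 615 nm | buffer or medium = permissive raffinose/galactose medium | timing = cells pre-grown 4 h, then 24 h compound exposure, 30 °C humidified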

[2] = Restrictive medium S. cerevisiae growth inhibition, OD615, pilot screen of yeast lifespan reduction project, restrictive growth control (AID 706;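 active means growth inhibition above a set limit, 3 SD over mean compound inhibition, in both replicates, cut at about 43% in these data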;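 further: modified DeaD lifespan yeast strain shifted to restrictive glucose medium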); conditions: OD615, 48 h, at 10 µM, active compounds read high
Outline: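 System: modified S. cerevisiae. Buffer or medium: CSMM-D glucose medium. Incubation: 4 h pre-growth plus 48 h compound exposure, 30 °C. Detection: absorbance (optical density) measured at 615 nm.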

[3] = viability gain of MRP-1-high H69AR cells under doxorubicin, pilot screen, MRP-1 activator project, CellTiter-Glo, duplicate (AID 807;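 active means viability increase at or above a cutoff of the median across tested compounds plus 3 SD, cut at about 8.5% in these data, passing the limit was not always enough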;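 further: compound pretreatment 18-22 h then 72 h combined with doxorubicin; 0% = doxorubicin alone and 100% = vehicle without doxorubicin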); conditions: H69AR viability with doxorubicin, CellTiter-Glo luminescence; at 10 µM; active compounds read high
[4] = growth suppression of beta-catenin knockout HCT116, pilot screen, human colon tumor cells (AID 823;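 active means cell viability at or below a set limit in both duplicate runs, the limit being the all-compound median minus 4 SD, cut at about 23% in these data, passing the limit was not always enough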;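 further: 0% = wells killed by 20 µM Hyamine and 100% = untreated DMSO cell wells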); conditions: CellTiter-Glo, 60 h, at 10 µM, active compounds read low
[5] = growth suppression of PTEN-deleted HCT116, pilot screen, cell-based, HCT116 clonal line, CellTiter-Glo (AID 824;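 active means viability at or below 27.92% in each of two runs, the all-compound median minus 4 SD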;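 further: 0% = 20 µM Hyamine control and 100% = vehicle cell control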); conditions: 60 h, at 10 µM, active compounds read low
[6] = inhibitors of the yeast RAM network, pilot screen, dse1pr::URA3 reporter, 5-FOA selection (AID 869);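 further: 0% = DMSO wells with no growth and 100% = 10 µM 1-NA-PP1 with full growth; RAM network block rescues cells from 5-FOA so hits raise OD615 growth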; conditions: S. cerevisiae dse1pr::URA3 5-FOA growth, OD615, 2 d; at 10 µM; active compounds read high; strain carries analog-sensitive mutant Cbk1 kinase
[7] = RAM signaling pathway blockade in yeast – S. cerevisiae, Pdr1DBD-CYC8 efflux-inhibited sensitized strain, primary screen (AID 1298;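 active means RAM network inhibition above 8.4% in each of two replicates, 3 SD over the compound average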;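 further: 0% = DMSO untreated cells without growth and 100% = 10 µM 1-NA-PP1 full growth; higher means more yeast growth rescued from 5-FOA killing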); conditions: S. cerevisiae cbk1-as DSE1-URA3 strain, 5-FOA growth OD615, 2 d; at 50 µM; active compounds read high

Structure (SMILES)	growth inhibition [1] [%]	growth inhibition [2] [%]	viability increase [3] [%]	viability [4]	viability [5]	inhibition [6] [%]	RAM network inhibition [7] [%]
CCOc1ccc(N2C(=O)CC(N3CCN(C4CCc5ccccc5C4)CC3)C2=O)cc1 (configuration not stated)	2.08	0.34	-1.42	94.6%	93.1%	1.93	1.53
CCCCOc1ccc(-c2nc(-c3cccnc3)no2)cc1	-3.21	4.81	4.19	68.4%	82.9%	0.07	2.29
CCOC(=O)COn1c(=O)c(=O)n(O)c2ccccc21	-14.5	-14.8	-4.99	87.2%	87.1%	1.54	1.4
CCOc1ccc2nc(NC(=O)c3ccoc3C)sc2c1	1.53	-12.2	-6.35	19.1% (active)	17.1% (active)	1.03	2.4
CCOc1ccccc1N1C(=O)c2cccnc2C1=O	-9.2	7.41	-1.2	102%	98.7%	1.04	10.2
CCOC(=O)c1c(C)c(C(=O)O)n(C)c1C	-12.4	-19.7	0.64	99.5%	94.6%	2.54	2.91
O=C(NCc1ccccn1)C1CCC(=O)N1C1CCCC1 (configuration not stated)	-0.9	3.94	-0.45	98.2%	98%	1.67	4.67
O=NC1=C(c2c(O)[nH]c3ccccc23)CCCC1	-3.26	-12	-5.46	91%	93.9%	1.6	4.71
O=C(Nn1c(=S)[nH]c2ccccc2c1=O)c1ccncc1	6.51	-5.44	-2.87	91.9%	90.5%	1.75	4.74
CC(C)N(Cc1nc2ccccc2[nH]1)C(C)C	2.5	4.54	-0.49	94.1%	91.9%	1.25	0.22
COc1ccccc1N1CCN(C(=O)CCCn2c(=O)[nH]c3ccsc3c2=O)CC1	3.76	7.54	-2.24	98.6%	97.2%	0.74	-0.42
Cc1cc(C)nc(SCC(=O)N2CCCCC2)n1	-13.6	-20	0.71	97.4%	101%	2.34	0.74
N#Cc1c(-c2ccco2)c2c([nH]c1=S)CCCC2	6.88	-0.73	-3.4	105%	93.8%	1.57	1.82
CCCCCCNS(=O)(=O)c1nc2nc(C)cc(C)n2n1	-15.4	-13.1	2.63	104%	104%	1.35	1.21
Cc1oc(-c2cccc(Cl)c2)nc1CN1CCC(C(=O)NCCCN2CCCC2=O)CC1	-1.65	-10.2	-3.95	85.8%	93.5%	0.59	2.35
Cn1c(C(=O)N2CCN(c3ccc(Cl)cc3)CC2)cc2c(=O)n(C)c3ccccc3c21	-9.61	2.92	-0.43	93%	90.6%	2.57	2.59
CCSc1nnc2c(n1)OC1(CCCC1)Nc1ccccc1-2	-13.8	-3.69	-0.51	97.3%	93.5%	1.45	5.92
Cn1c(=O)c2c(nc(CN3CCN(CCO)CC3)n2Cc2ccccc2Cl)n(C)c1=O	4.8	-2.67	-3.91	98.2%	96.2%	0.875	4.94

Structure (SMILES)	growth inhibition [1] [%]	growth inhibition [2] [%]	viability increase [3] [%]	viability [4]	viability [5]	inhibition [6] [%]	RAM network inhibition [7] [%]
CC(=O)Nc1ccc(NC(=O)CSc2nccn2Cc2ccccc2)cc1	-0.94	3.38	-1.64	86.9%	88.8%	-0.265	0.96
O=C(Cn1cc2c(n1)CCCC2)Nc1ccccc1Br	-13	-9.29	-2.82	95.7%	86.7%	1.64	1.15
CCOC(=O)C1CCN(S(=O)(=O)c2cc(Br)cc3c2N(C(C)=O)C(C)C3)CC1 (configuration not stated)	-11.1	-29	0.29	93.4%	93.2%	1.19	11.2
Cc1ccc(C)c(NC(=O)CS(=O)(=O)c2cn(C)c3ccccc23)c1	-7.22	2.97	-0.69	103%	98.2%	0.025	1.3
CC1(C)CC(=O)C2(CC3=C(CC(C)(C)CC3=O)O2)C(=O)C1	-4.3	0.72	0.2	94.7%	97.1%	1.96	1.77
CSc1ccc(Cl)c(C(=O)NCc2ccco2)c1	-3.93	8.44	-3.7	85.8%	81.6%	2.33	5.31
COc1cc(Cl)c(S(=O)(=O)n2cnc(C)c2)cc1Cl	2.76	0.12	0.28	101%	104%	1.33	2.3
Cc1noc(NS(=O)(=O)c2ccc(N3Cc4ccccc4C3=O)cc2)c1C	-3.04	0.35	-2.74	102%	104%	1.45	5.3
CCOC(=O)N1CCC(N2CC34C=CC(O3)C(C(=O)Nc3ccc(C)cc3)C4C2=O)CC1 (configuration not stated)	-0.385	-0.16	1.43	100%	102%	1.33	2.54
c1csc(Cc2nc3ccccc3[nH]2)c1	-8.51	-11.8	0.14	97.8%	100%	2.71	-0.01
O=C(CN1CCN(Cc2ccc(F)cc2)C1=O)NCc1cccs1	-6.23	-1.7	1.33	99.5%	94.1%	0.97	2.12
O=C(Cc1cc(=O)[nH]c(=O)[nH]1)NCC1CCCO1 (configuration not stated)	7.33	-1.15	0.94	106%	104%	0.945	2.29
CC1C(=O)CC(c2ccccc2)N(C)C1c1ccccc1 (configuration not stated)	-16	-18	-4.71	82.8%	84.1%	2.57	8
NC(=O)C1CCN(C(=O)c2cnn(-c3ccccc3)c2NC(=O)c2ccco2)CC1	-2.77	1.08	-4.39	99.7%	98.8%	1.67	5.39
CN(C)CCCNc1ncnc2c1cnn2-c1ccccc1	-5.54	-5.82	2.9	94.3%	106%	0.27	-0.77
CCCn1nc(NC(=O)CC(C)C)c2cc3ccccc3nc21	-14.6	-11.4	-5.27	87.5%	87.3%	2.49	3.01
O=C1CC(Nc2ccc(N3CCOCC3)cc2)C(=O)N1c1cccc(C(F)(F)F)c1 (configuration not stated)	4.95	-14.4	-2.76	110%	98.2%	0.74	5.28
COC(=O)CCC(=O)Nc1ccc(Br)cc1	8.2	0.895	-1.52	101%	95.4%	1.16	6.37
